Data from ChEMBL document CHEMBL3393048, “Discovery of potent cytotoxic ortho-aryl chalcones as new scaffold targeting tubulin and mitosis with affinity-based fluorescence” (J Med Chem, 2014).
Activity calls are given as the source filed them. The calls are words filed in the database; no cut-off is given here.

Assays:
HepG2 = assay: Antiproliferative activity against human HepG2 cells after 48 hrs by SRB method; format: functional, cell-based; settings: HepG2, 48 h
In short: (§1)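 SRB assay. Cells in DMEM high glucose with 10% FBS were seeded at 5000/well and grown 24 h; a day-0 plate was fixed at that point. Compounds were added in triplicate for 48 h. IC50 came from nonlinear regression of dose–response curves from at least two independent experiments.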

SW480 = assay: Antiproliferative activity against human SW480 cells after 48 hrs by SRB method; format: functional, cell-based; settings: SW480, 48 h; in short: as §1
Tubulin (Homo sapiens) [1] = biological target: T1, Tubulin (Homo sapiens) (UniProt P68371+Q9H4B7+P0DPH7+P68366+Q13509+Q71U36+P04350+Q3ZCM7+P07437+P68363+Q9BQE3+Q6PEY2+Q13885+Q9BVA1+Q9BUF5); assay: Inhibition of tubulin polymerization (unknown origin) at 5 uM by DAPI staining-based fluorescence microscopy; format: protein-complex assay
MCF7 [2] = assay: Antiproliferative activity against human MCF7 cells after 48 hrs by SRB method; format: functional, cell-based; settings: MCF7, 48 h; in short: as §1
A549 [3] = assay: Antiproliferative activity against human A549 cells after 48 hrs by SRB method; format: functional, cell-based; settings: A549, 48 h
In short: as §1, with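 “h. Cells were fixed with TCA at 4 °C for 1 h, stained with 0.4% SRB, and the dye was solubilized in 10 mM Tris pH 10.4. OD was read at 515 nm with day-0 OD subtracted.” for “h.”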

[4] = Antiproliferative activity against human CNE2 cells after 48 hrs by SRB method; format: functional, cell-based; settings: CNE-2, 48 h; in short: as §1
A549 [5] = assay: Induction of microtubule disruption in human A549 cells assessed as multinucleation at 31 nM after 24 hrs by DAPI staining-based immunofluorescence microscopy; format: cell-based
A549 [6] = assay: Induction of microtubule disruption in human A549 cells assessed as massive and dotted microtubule disorder formation at 31 nM after 24 hrs by DAPI staining-based immunofluorescence microscopy; format: cell-based
A2780 [7] = assay: Antiproliferative activity against human A2780 cells after 48 hrs by SRB method; format: functional, cell-based; settings: A2780, 48 h; in short: as §1
MCF7 [8] = assay: Antiproliferative activity against doxorubicin-resistant human MCF7 cells after 48 hrs by SRB method; format: functional, cell-based; settings: MCF7, 48 h; in short: as §1
[9] = Antiproliferative activity against human HCT8 cells after 48 hrs by SRB method; format: functional, cell-based; settings: HCT-8, 48 h; in short: as §1
A2780 [10] = assay: Drug resistance index, ratio of IC50 for taxol-resistant human A2780 cells to IC50 for human A2780 cells; format: functional
In short: (§2)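 Drug resistance index = IC50 in the resistant line / IC50 in its parental line. […] Pairs: A549/CDDP vs A549, MCF-7/DOX vs MCF-7, A2780/TAX vs A2780, HCT-8/VCT vs HCT-8.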

A549 [11] = assay: Antitumor activity against human A549 cells xenografted in BALB/c nude mouse assessed as reduction in tumor weight at 2 mg/kg, ip administered every other day for 2 weeks (reference value: 1.446 gm); format: functional; settings: route intraperitoneal
[12] = Drug resistance index, ratio of IC50 for vincristine-resistant human HCT8 cells to IC50 for human HCT8 cells; format: functional, HCT-8; in short: as §2
Tubulin = assay: Inhibition of tubulin polymerization (unknown origin) by DAPI staining-based fluorescence microscopy; format: protein-complex assay, Homo sapiens
In short: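 Purified tubulin (99% pure; 20 μM as supplied) mixed with compound in general tubulin buffer (80 mM PIPES pH 6.9, 2.0 mM MgCl₂, 0.5 mM EGTA) with 1 mM GTP, 20% glycerol and DAPI reporter. Polymerization tracked kinetically at 37 °C as fluorescence rise (ex 360, em 450 nm). Duplicate wells per concentration. IC50 from at least two independent experiments.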

A549 [13] = assay: Cell cycle arrest in human A549 cells assessed as accumulation at G2/M phase at 31.25 nM after 24 hrs by Hoechst 33342 staining-based ArrayScanVTI analysis; format: functional
A549 [14] = assay: Induction of microtubule disruption in human A549 cells assessed as multipolarization of spindle at 31 nM after 24 hrs by DAPI staining-based immunofluorescence microscopy; format: cell-based
Tubulin (Homo sapiens) [15] = biological target: T1, Tubulin (Homo sapiens); assay: Binding affinity to tubulin (unknown origin) by fluorescence assay in presence of DTNB; format: protein-complex assay
A549 [16] = assay: Antitumor activity against human A549 cells xenografted in BALB/c nude mouse assessed as reduction in tumor volume at 2 mg/kg, ip administered every other day for 2 weeks (reference value: 1806.9 mm'3); format: functional; settings: route intraperitoneal
A549 [17] = assay: Antimitotic activity in human A549 cells assessed as multinucleation at 31 nM incubated for 24 hrs followed by cold treatment for 1 hr measured after 15 mins warm up by DAPI staining-based immunofluorescence microscopy; format: functional, cell-based
In short: (§3)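 A549 cells, 6 × 10⁴ per confocal dish, grown 24 h, then exposed 24 h (vehicle 0.5% DMSO, 37 °C). Dishes were held on ice 1 h to depolymerize microtubules, then rewarmed at 37 °C for 0, 5, 10 or 15 min. Cells were fixed in prewarmed paraformaldehyde 15 min and permeabilized with Triton X-100. […] Imaged by confocal microscopy.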

A549 [18] = assay: Antimitotic activity in human A549 cells assessed as disorganized mitosis at 31 nM incubated for 24 hrs followed by cold treatment for 1 hr measured after 15 mins warm up by DAPI staining-based immunofluorescence microscopy; format: functional, cell-based; in short: as §3
A549 [19] = assay: Cell cycle arrest in human A549 cells assessed as accumulation at G2/M phase at 7.81 to 250 nM after 24 hrs by Hoechst 33342 staining-based ArrayScanVTI analysis; format: functional
In short: (§4)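 A549 cells were seeded at 5000/well, cultured overnight, then treated 24 h over a 7.81–250 concentration series. Cells were fixed in prewarmed paraformaldehyde 10 min, permeabilized with Triton X-100, and nuclei stained with Hoechst 33342. Imaging was by ArrayScan VTI high-content analysis. Phase percentage = cells within a gated fluorescence intensity / total cells counted.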

A549 [20] = assay: Drug resistance index, ratio of IC50 for cis-platinum-resistant human A549 cells to IC50 for human A549 cells; format: functional; in short: as §2
MCF7 [21] = assay: Drug resistance index, ratio of IC50 for doxorubicin-resistant human MCF7 cells to IC50 for human MCF7 cells; format: functional; in short: as §2
A549 [22] = assay: Antiproliferative activity against cis-platinum-resistant human A549 cells after 48 hrs by SRB method; format: functional, cell-based; settings: A549, 48 h
In short: as §1, with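 “h. Cells were fixed with TCA at 4 °C for 1 h, stained with 0.4% SRB, and the dye was solubilized in 10 mM Tris pH 10.4. OD was read at 515 nm with day-0 OD subtracted.” for “h.”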

Tubulin (Homo sapiens) [23] = biological target: T1, Tubulin (Homo sapiens); assay: Binding affinity to tubulin (unknown origin) after 30 mins by fluorescence assay; format: protein-complex assay
In short: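 Intrinsic fluorescence on tubulin binding. Compounds were mixed with tubulin (4 μM or 8 μM) in general tubulin buffer and incubated 30 min. Readings were excitation 430/emission 510 nm or excitation 365/emission 465 nm, with kinetic reads from mixing. ΔF = stable emission minus tubulin-only fluorescence. Optimal wavelengths were set by wavelength scanning.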

A549 [24] = assay: Antimitotic activity in human A549 cells assessed as inhibition of microtubule reassembly in mitotic cells at 31 nM incubated for 24 hrs followed by cold treatment for 1 hr measured after 15 mins warm up by DAPI staining-based immunofluorescence microscopy; format: functional, cell-based; in short: as §3
Mus musculus = assay: Toxicity in BALB/c nude mouse xenografted with human A549 cells assessed as body weight at 2 mg/kg, ip administered every other day for 2 weeks; format: organism-based; parameters: dose 2 mg/kg, route intraperitoneal; settings: in vivo, 336 h
In short: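 Female BALB/c nude mice, 5 weeks old, given 1 × 10⁷ A549 cells subcutaneously in the right flank. At about 100 mm³ tumor volume, randomized into groups of eight. Dosed ip at 2 mg/kg every other day for 2 weeks. Controls received normal saline with 0.5% DMSO and 5% Kolliphor HS 15. Body weight monitored throughout.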

A549 [25] = assay: Antimitotic activity in human A549 cells assessed as multipolarization of spindle at 31 nM incubated for 24 hrs followed by cold treatment for 1 hr measured after 15 mins warm up by DAPI staining-based immunofluorescence microscopy; format: functional, cell-based; in short: as §3
Tubulin (Homo sapiens) [26] = biological target: T1, Tubulin (Homo sapiens); assay: Displacement of (E)-3-(4-(Dimethylamino)phenyl)-1-(4'-fluoro[1,1'-biphenyl]-2-yl)prop-2-en-1-one from tubulin (unknown origin) at 2 uM by fluorescence assay; format: protein-complex assay
In short: (§5)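 Competition assay. Tubulin (4 μM) and probe (8 μM) in general tubulin buffer at 37 °C were incubated until fluorescence plateaued (about 30 min; excitation 430, emission 510 nm). Competitors were then added at 0–80 μM and kinetics recorded at 37 °C. The stable F/F0 ratio was plotted against competitor concentration and fitted.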

[27] = Antiproliferative activity against vincristine-resistant human HCT8 cells after 48 hrs by SRB method; format: functional, cell-based; settings: HCT-8, 48 h
In short: as §1, with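 “h. Cells were fixed with TCA at 4 °C for 1 h, stained with 0.4% SRB, and the dye was solubilized in 10 mM Tris pH 10.4. OD was read at 515 nm with day-0 OD subtracted.” for “h.”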

A549 [28] = assay: Antimitotic activity in human A549 cells assessed as inhibition of microtubule reassembly in interphase cells at 31 nM incubated for 24 hrs followed by cold treatment for 1 hr measured after 15 mins warm up by DAPI staining-based immunofluorescence microscopy; format: functional, cell-based; in short: as §3
A2780 [29] = assay: Antiproliferative activity against taxol-resistant human A2780 cells after 48 hrs by SRB method; format: functional, cell-based; settings: A2780, 48 h; in short: as §1
A549 [30] = assay: Cell cycle arrest in human A549 cells assessed as accumulation at G2/M phase at 62.5 nM after 24 hrs by Hoechst 33342 staining-based ArrayScanVTI analysis; format: functional; in short: as §4
Tubulin (Homo sapiens) [31] = biological target: T1, Tubulin (Homo sapiens); assay: Displacement of (E)-3-(4-(Dimethylamino)phenyl)-1-(4'-fluoro[1,1'-biphenyl]-2-yl)prop-2-en-1-one from tubulin (unknown origin) by fluorescence assay; format: protein-complex assay; in short: as §5

Row | Compound | IC50 (HepG2) [nM] | IC50 (SW480) [nM] | IC50 (MCF7 [2]) [nM] | IC50 (A549 [3]) [nM] | IC50 [4] [nM] | IC50 (A2780 [7]) [nM] | IC50 (MCF7 [8]) [nM] | IC50 [9] [nM] | Ratio IC50 (A2780 [10]) | Ratio IC50 [12] | IC50 (Tubulin) [nM] | Activity (A549 [19]) | Ratio IC50 (A549 [20]) | Ratio IC50 (MCF7 [21]) | IC50 (A549 [22]) [nM] | IC50 [27] [nM] | IC50 (A2780 [29]) [nM] | other results
1 | COc1ccc(/C=C/C(=O)c2ccccc2-c2ccc(OC)c(OC)c2)cc1OC | 3200 | 7600 | 4900 | 8500 | 2500 | – | – | – | – | – | – | – | – | – | – | – | – | inhibition (Tubulin (Homo sapiens) [1]): inactive
2 | COc1ccc(/C=C/C(=O)c2ccccc2-c2cccc(F)c2)cc1O | 8 | 10 | 65 | 11 | 17 | 13 | 2 | 16 | 18 | 3.6 | 490 | Active | 16 | 0.03 | 180 | 57 | 230 | Activity (A549 [5]): Active; Activity (A549 [6]): Active; Activity (A549 [11]): 0.641 g; Activity (A549 [13]): Active; Activity (A549 [14]): Active; Activity (Tubulin (Homo sapiens) [15]): inactive; Activity (A549 [16]): 965.6 mm3; Activity (A549 [17]): Active; Activity (A549 [18]): Active; Activity (Tubulin (Homo sapiens) [23]): Dose-dependent effect; inhibition (A549 [24]): Active; Activity (Mus musculus): Non-toxic; Activity (A549 [25]): Active; Activity (Tubulin (Homo sapiens) [26]): Active; inhibition (A549 [28]): Active
3 | COc1ccc(/C=C/C(=O)c2ccccc2-c2ccc(F)cc2)cc1B(O)O | 30 | 41 | 220 | 82 | 21 | 63 | 24 | 63 | 3.6 | 1.3 | 3400 | Active | 1.1 | 0.6 | 74 | 84 | 230 | Activity (A549 [30]): Active
4 | CC[C@]1(O)C[C@H]2CN(CCc3c([nH]c4ccccc34)[C@@](C(=O)OC)(c3cc4c(cc3OC)N(C=O)[C@H]3[C@@](O)(C(=O)OC)[C@H](OC(C)=O)[C@]5(CC)C=CCN6CC[C@]43[C@@H]65)C2)C1 [VINCRISTINE] | – | – | – | – | – | – | 4300 | – | – | – | – | – | 4.7 | 1063 | 56 | 1900 | 930 | Activity (Tubulin (Homo sapiens) [31]): inactive
